Assay results taken from ChEMBL document CHEMBL4706565, “Anti-glioma effects of 2-aminothiophene-3-carboxamide derivatives, ANO1 channel blockers” (Eur J Med Chem, 2020).
Activity calls are given as the source filed them. No cut-off for these calls is given here.

Key:
[1] = target: T1, Protein tweety homolog 1 (Mus musculus) (UniProt Q9D3A9); assay: Inhibition of GFP-fused mouse TTYH1 channel expressed in HEK293A cells assessed as inhibition of channel current amplitude at 1 to 10 uM at membrane potential of +80 mV by patch clamp electrophysiology assay; assay type: cell-based; conditions: HEK293-A, dose 1-10 µM
T1 sequence (whole entry): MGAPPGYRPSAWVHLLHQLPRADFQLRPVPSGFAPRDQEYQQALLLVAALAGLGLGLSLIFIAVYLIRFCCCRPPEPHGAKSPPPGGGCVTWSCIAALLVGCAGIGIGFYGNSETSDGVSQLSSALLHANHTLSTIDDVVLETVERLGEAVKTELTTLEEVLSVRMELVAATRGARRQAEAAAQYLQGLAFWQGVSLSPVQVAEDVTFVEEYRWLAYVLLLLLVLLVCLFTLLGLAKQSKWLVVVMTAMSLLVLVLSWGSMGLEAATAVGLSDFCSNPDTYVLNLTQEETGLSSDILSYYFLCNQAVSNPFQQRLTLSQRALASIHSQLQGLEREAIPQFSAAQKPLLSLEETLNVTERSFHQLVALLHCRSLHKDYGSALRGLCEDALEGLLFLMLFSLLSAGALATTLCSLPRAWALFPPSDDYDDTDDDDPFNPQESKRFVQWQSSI
Summary of the method: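 Whole-cell recording at room temperature in HEK293A cells transfected with GFP-mANO1, GFP-mANO2 or GFP-mTTYH1. 1 s ramps from +80 to -80 mV, holding potential -10 mV. For ANO1/ANO2: pipette CsCl 146 mM with Ca-EGTA-NMDG, pH 7.3; bath NaCl-based, pH 7.3. For TTYH1: Tris-aspartate pipette (pH 7.2) and Tris-HCl bath (pH 7.4), with […] and BaCl2 added to block K+ channels, and hypotonic (220 mOsm/kg) bath. Washout recordings assessed reversibility.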

[2] = target: T2, Anoctamin-1 (Homo sapiens) (UniProt Q5XXA6); assay: Inhibition of human ANO1 channel expressed in HEK293 cells at 10 uM incubated for 10 mins by FLIPR assay relative to control; assay type: cell-based
T2 sequence (whole entry): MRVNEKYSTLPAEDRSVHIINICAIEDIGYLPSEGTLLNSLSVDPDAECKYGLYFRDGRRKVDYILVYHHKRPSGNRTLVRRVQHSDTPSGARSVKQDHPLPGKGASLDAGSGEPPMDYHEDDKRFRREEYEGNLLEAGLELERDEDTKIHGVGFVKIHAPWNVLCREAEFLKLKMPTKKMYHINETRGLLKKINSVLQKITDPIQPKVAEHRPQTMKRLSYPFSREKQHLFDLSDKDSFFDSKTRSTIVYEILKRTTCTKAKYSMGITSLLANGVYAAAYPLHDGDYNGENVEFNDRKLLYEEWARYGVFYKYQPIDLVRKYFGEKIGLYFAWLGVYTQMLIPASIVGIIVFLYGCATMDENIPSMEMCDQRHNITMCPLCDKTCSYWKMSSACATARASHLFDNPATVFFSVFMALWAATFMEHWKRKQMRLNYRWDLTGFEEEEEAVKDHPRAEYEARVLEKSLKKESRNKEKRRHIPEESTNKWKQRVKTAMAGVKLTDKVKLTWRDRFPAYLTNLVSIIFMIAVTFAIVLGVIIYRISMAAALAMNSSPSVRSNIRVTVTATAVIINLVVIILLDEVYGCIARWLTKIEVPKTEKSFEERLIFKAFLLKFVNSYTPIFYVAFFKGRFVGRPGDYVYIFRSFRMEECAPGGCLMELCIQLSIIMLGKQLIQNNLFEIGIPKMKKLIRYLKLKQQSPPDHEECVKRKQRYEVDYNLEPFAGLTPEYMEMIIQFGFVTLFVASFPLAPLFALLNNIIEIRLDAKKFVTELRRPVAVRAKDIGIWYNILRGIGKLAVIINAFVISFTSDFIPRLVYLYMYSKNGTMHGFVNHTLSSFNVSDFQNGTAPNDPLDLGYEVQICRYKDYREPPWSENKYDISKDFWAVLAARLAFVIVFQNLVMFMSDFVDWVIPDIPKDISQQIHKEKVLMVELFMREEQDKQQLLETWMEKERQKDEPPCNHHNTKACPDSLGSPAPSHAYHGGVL
Summary of the method: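 HEK293 cells expressing human ANO1, 50,000 cells/well, plated overnight. Loaded with FLIPR Red membrane-potential dye in HEPES-buffered saline (pH 7.4) for 40-60 min at room temperature. Compound added for 10 min at room temperature, final DMSO 0.5%.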

U-251 [3] = assay: Inhibition of cell migration in human U251 cells incubated for 18 hrs by wound healing assay; assay type: functional, cell-based; conditions: dose 1-10 µM
Summary of the method: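 U251 monolayer, 2.0×10^5 cells/well, plated overnight, then scratched and washed with PBS. Incubated 18 h in complete medium with compound (1, 5 or 10 μM). Wound area imaged before and after incubation; migration ratio taken from migrated area. One-way ANOVA.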

U-251 [4] = assay: Synergistic antiproliferative activity against human U251 cells assessed as combination index at compound:temozolomide concentration ratio of 1:1 in presence of temozolomide by Chou-Talalay method; assay type: functional
Summary of the method: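 U251 proliferation measured with CellTiter-Glo across full titrations of an ANO1 inhibitor combined with temozolomide. Combination index calculated by the Chou-Talalay method.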

| Structure (SMILES) | inhibition [1] | inhibition [2] | inhibition (U-251 [3]) | CI (U-251 [4]) |
| --- | --- | --- | --- | --- |
| NC(=O)c1c(NC(=S)NC(=O)c2ccc(Cl)cc2)sc2c1CCC2 | inactive | 72.2% | Dose-dependent effect |  |
| CC(C)(C)C(=O)Nc1sc2c(c1C(N)=O)CCC(C(C)(C)C)C2 (configuration not stated) | inactive | 86.9% | Dose-dependent effect | 0.63 |
